Data as given in article PMC6415796 (Nano letters, 2015).
“Also recorded” adds a separate entry of the source. Strand notation (5' to 3'): a small letter for the sugar, then the base; units joined by * are phosphorothioate-linked, units joined directly phosphodiester-linked; [ ] holds rarer units or linkages, { } end groups; capitals alone tell only the bases. [tcDNA-N] = tricyclo-DNA nucleotide (N: the base); m = 2'-O-methyl

What was measured:
[1] = DLS after incubation with physiological albumin solution; assay type: physicochemical; details: equal volume BSA 4.25 g/dL in PBS, 1 h at 37 °C, diluted 10x before DLS
[2] = DLS analysis of ASOs in PBS; assay type: physicochemical; details: 1 mM ASO in PBS, each measured 3 times
[3] = test system: Differentiated C2C12 cells; assay: Uptake of FITC-labelled ASOs with SR ligands; assay type: cell-based, murine; details: ligand pretreatment 1 h, then FITC-ASO 200 nM for 4 h
In short: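 C2C12 cells were grown in DMEM with 10% FBS, then differentiated 3-4 days in DMEM with 2% horse serum (2.5x10⁴/cm²). Cells were pretreated 1 h with scavenger-receptor ligands or control polyanions at 100 μg/ml. They were then given FITC-2'OMePS or FITC-tcDNA (200 nM) for 4 h, washed, and methanol-fixed (-20 °C, 10 min). Mean fluorescence intensity came from microscopy images; one-way ANOVA, mean ± SEM.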

[4] = TEM visualization of self-assembled nanoparticles; assay type: physicochemical; details: Fig. S3
SCARA1 = target: T1, SCARA1 (Mus musculus, UniProt P30204); assay: Dmd exon 23 skipping; assay type: in vivo, mice; details: 10 mg/kg intravenous, 1 week, n=4, qPCR
T1 sequence (P30204 1-351 limits assumed): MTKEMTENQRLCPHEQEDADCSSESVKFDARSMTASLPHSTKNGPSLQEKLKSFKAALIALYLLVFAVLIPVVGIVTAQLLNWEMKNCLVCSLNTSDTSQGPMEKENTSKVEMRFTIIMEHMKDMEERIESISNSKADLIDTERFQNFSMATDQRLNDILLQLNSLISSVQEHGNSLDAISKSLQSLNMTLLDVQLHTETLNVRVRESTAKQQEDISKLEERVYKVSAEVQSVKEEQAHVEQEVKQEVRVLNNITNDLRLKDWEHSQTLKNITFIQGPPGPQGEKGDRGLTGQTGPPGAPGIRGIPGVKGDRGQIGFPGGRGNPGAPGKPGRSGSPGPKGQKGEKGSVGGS
In short: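 SCARA1-/- and C57BL/6 mice (14 months old, n = 4) received 10 mg/kg peptide–PMO conjugate in 0.9% saline via tail vein. After one week, tibialis anterior, diaphragm and heart were snap-frozen. Multiplex Taqman qPCR on 25 ng cDNA used FAM primers spanning exon 20-21 and HEX primers spanning exon 23-24. Skipping percentage came from normalising exon 23-24 to exon 20-21 amplification.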

[5] = test system: class A scavenger receptor subtypes (SCARAs); assay: PPMO splice-switching activity; assay type: cell-based, murine; details: for Effect of SR ligand or control on splice-switching activity of PPMO: differentiated C2C12, ligand 50 μg/ml for 1 h before PPMO 500 nM for 4 h in Opti-MEM, then 20 h, nested RT-PCR
[6] = Zeta potential measurement; assay type: physicochemical
[7] = Critical micelle concentration by dye micellization method; assay type: physicochemical; details: eosin Y 0.019 mM, absorbance at 542 nm, rounded value
[8] = Uptake and activity comparison of fluorescently labelled ASOs; assay type: cell-based; details: Fig. S4

Substance: 2’OMe: 2’Omethyl phosphorothioate ASO 5’- GGCCAAACCUCGGCUUACCU-3’, synthesized by IDT (antisense mG*mG*mC*mC*mA*mA*mA*mC*mC*mU*mC*mG*mG*mC*mU*mU*mA*mC*mC*mU)
- DLS particulate peaks in albumin model [1]: failed to do so
- DLS population profile (peaks) [2]: predominant peak was of singular molecules
- DLS size of predominant peak (singular molecules) [2]: around 2 nm
- Uptake in the presence of fucoidin and dextran sulfates [3]: only partially inhibited

Substance: RXRRBRRXR YQFLI RXRBRXRB [Pip6a-PMO]
- Nanoparticle formation and relative size by TEM [4]: spontaneously forms nanoparticles; also recorded: smaller than B-PMO nanoparticles
- Exon 23-skipping activity in SCARA1 knock-out versus wild-type mice, diaphragm (SCARA1): significantly reduced
- Exon 23-skipping activity in SCARA1 knock-out versus wild-type mice, heart (SCARA1): significantly reduced
- Uptake in the presence of SR ligands ([5]; Fig. S3): significantly inhibited

Substance: RXRRBRRXRRBRXB [PPMO]
- DLS particulate peaks in albumin model [1]: high intensity particulate peaks
- Zeta potential ([6]; in PBS): -1.21 ± 0.63
- Zeta potential ([6]; in serum-free medium): -3.48 ±2.31
- Zeta potential ([6]; in water): 10 ± 2.70
- Critical micelle concentration (CMC) [7]: about 1.4 μM
- DLS population profile (peaks) [2]: two peaks, one for singular molecules and one representing a particulate population
- Extent of uptake relative to other chemistries [8]: several folds higher uptake than the other two chemistries

Substance: chondroitin sulfate
- Effect of SR ligand or control on splice-switching activity of PPMO [5]: no effect

Substance: dextran sulfate
- Effect of SR ligand or control on splice-switching activity of PPMO [5]: completely inhibited

Substance: fucoidin sulfate
- Effect of SR ligand or control on splice-switching activity of PPMO [5]: completely inhibited

Substance: tcDNA: phosphorothioated tricyclo DNA 5’-AACCTCGGCTTACCT-3’, synthesized by SYNTHENA (all [tcDNA-N], all phosphorothioate, methylation of C not given here)
- Extent of uptake relative to other chemistries [8]: significantly higher than that of 2’OMe
